Reference: ChEMBL document CHEMBL1833930, “Synthesis and biological activities of triazole derivatives as inhibitors of InhA and antituberculosis agents” (2011)
≈ marks a conversion by molar mass, not a printed value.

Columns and labels:
[1] = test system: Mycobacterium tuberculosis; experiment: Antimycobacterial activity against Mycobacterium tuberculosis H37Rv by twofold dilution method; format: functional
Method in brief: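 Single colony inoculated into complete Middlebrook 7H9 and grown at 37 °C to exponential phase (~10⁸ CFU/mL, OD600 0.8–1.0). Diluted to ~10⁷ CFU/mL, then streaked onto plates with two-fold serial compound dilutions. MIC was the lowest concentration inhibiting growth. Three independent repeats.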

[2] = molecular target: T1, Enoyl-[acyl-carrier-protein] reductase [NADH] (Mycobacterium tuberculosis) (UniProt P9WGR1); experiment: Inhibition of Mycobacterium tuberculosis InhA expressed in Escherichia coli BL21 using trans-2-dodecenoyl-Coenzyme A as substrate at 50 uM by spectrophotometry
T1 sequence (whole entry): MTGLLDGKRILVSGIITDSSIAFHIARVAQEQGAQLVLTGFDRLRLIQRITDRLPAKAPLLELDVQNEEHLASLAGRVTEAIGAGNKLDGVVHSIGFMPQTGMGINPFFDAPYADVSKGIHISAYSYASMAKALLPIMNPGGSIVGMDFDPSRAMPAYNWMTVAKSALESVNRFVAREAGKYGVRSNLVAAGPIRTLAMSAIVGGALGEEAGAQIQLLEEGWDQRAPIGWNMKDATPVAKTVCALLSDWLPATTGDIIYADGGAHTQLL
Method in brief: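 Recombinant M. tuberculosis InhA was expressed in E. coli with 1 mM IPTG overnight at 20 °C. It was purified on Ni-NTA and desalted into 30 mM PIPES pH 6.8, 150 mM NaCl. Reactions ran in buffer at pH 6.8 with 150 mM NaCl. Controls were run identically without inhibitor.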

SMILES | MIC [1] | inhibition [2]
Cc1cc(C)cc(Cn2cc(C(=O)Cc3ccc(Cl)cc3Cl)nn2)c1 | 267 µM (≈ 100 µg/mL) | –
COc1cc(Cn2cc(C(=O)Cc3ccc(Cl)cc3Cl)nn2)cc(OC)c1 | 246 µM (≈ 100 µg/mL) | –
O=C(Cc1ccccc1)c1cn(CC2CCCCC2)nn1 | 88.2 µM (≈ 25 µg/mL) | 12%
CCCCCCCCCn1cc(CCc2ccccc2)nn1 | 16.7 µM (≈ 5 µg/mL) | 58%
O=C(Cc1ccccc1)c1cn(Cc2ccc([N+](=O)[O-])cc2)nn1 | 310 µM (≈ 100 µg/mL) | –
COc1cccc(Cn2cc(C(=O)Cc3ccccc3)nn2)c1 | 81.3 µM (≈ 25 µg/mL) | 10%
CCCCCCCCn1cc(C(=O)Cc2ccc(Cl)cc2Cl)nn1 | 27.2 µM (≈ 10 µg/mL) | –
c1ccc(Cc2cn(Cc3ccccc3)nn2)cc1 | 201 µM (≈ 50 µg/mL) | –
c1ccc(CCc2cn(Cc3ccccc3)nn2)cc1 | 94.9 µM (≈ 25 µg/mL) | 15%
COc1cccc(Cn2cc(C(=O)Cc3ccc(Cl)cc3Cl)nn2)c1 | 13.3 µM (≈ 5 µg/mL) | –
O=C(Cc1ccc(Cl)cc1Cl)c1cn(Cc2ccc([N+](=O)[O-])cc2)nn1 | 256 µM (≈ 100 µg/mL) | –
c1ccc(Cn2cc(-c3ccccc3)nn2)cc1 | > 425 µM | –
Cc1cc(C)cc(Cn2cc(CCc3ccccc3)nn2)c1 | 34.3 µM (≈ 9.99 µg/mL) | 11%
CCCCCCCCCCCCn1cc(CCc2ccccc2)nn1 | ≤ 5.9 µM | 40%
COc1cc(Cn2cc(C(=O)Cc3ccccc3)nn2)cc(OC)c1 | > 296 µM | –
O=C(Cc1ccc(Cl)cc1Cl)c1cn(Cc2ccccc2)nn1 | 289 µM (≈ 100 µg/mL) | –
O=C(Cc1ccccc1)c1cn(Cc2ccccc2)nn1 | 361 µM (≈ 100 µg/mL) | 13%
c1ccc(CCc2cn(CC3CCCCC3)nn2)cc1 | 186 µM (≈ 50 µg/mL) | –
CCCCCCCCn1cc(CCc2ccccc2)nn1 | 35 µM (≈ 9.99 µg/mL) | 46%
Oc1cc(Cl)ccc1Oc1ccc(Cl)cc1Cl [TRICLOSAN] | 34.5 µM (≈ 9.99 µg/mL) | –
CCCCCCCCn1cc(C(=O)Cc2ccccc2)nn1 | 83.5 µM (≈ 25 µg/mL) | 25%
CCCCCCCCn1cc(C(O)Cc2ccc(Cl)cc2Cl)nn1 (racemic) | 67.5 µM (≈ 25 µg/mL) | –
CCCCCCCCn1cc(C(O)Cc2ccccc2)nn1 (racemic) | 33.2 µM (≈ 10 µg/mL) | –
Cc1cc(C)cc(Cn2cc(C(=O)Cc3ccccc3)nn2)c1 | > 327 µM | 10%
